In BindingDB's records for doi:10.1021/acs.jnatprod.5b00637 (University of Eastern Piedmont, 2016):

Target: Signal transducer and activator of transcription 3 (Homo sapiens, UniProt P40763)
Assay: Inhibition of IFN gamma-induced STAT3 (unknown origin) activation in HeLa-STAT3-Luc cells after 6 hrs by luciferase reporter gene assay
Method in brief: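 HeLa-STAT3-Luc reporter cells (15 × 10⁴ cells/mL, DMEM with 10% FBS, 37 °C, 5% CO2) were preincubated with the compounds at rising concentrations, then stimulated with IFNγ for 6 h. Lysate luciferase is expressed as percent inhibition, with IFNγ-induced activity set as 100%.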

Sequence of Signal transducer and activator of transcription 3 (P40763 whole entry): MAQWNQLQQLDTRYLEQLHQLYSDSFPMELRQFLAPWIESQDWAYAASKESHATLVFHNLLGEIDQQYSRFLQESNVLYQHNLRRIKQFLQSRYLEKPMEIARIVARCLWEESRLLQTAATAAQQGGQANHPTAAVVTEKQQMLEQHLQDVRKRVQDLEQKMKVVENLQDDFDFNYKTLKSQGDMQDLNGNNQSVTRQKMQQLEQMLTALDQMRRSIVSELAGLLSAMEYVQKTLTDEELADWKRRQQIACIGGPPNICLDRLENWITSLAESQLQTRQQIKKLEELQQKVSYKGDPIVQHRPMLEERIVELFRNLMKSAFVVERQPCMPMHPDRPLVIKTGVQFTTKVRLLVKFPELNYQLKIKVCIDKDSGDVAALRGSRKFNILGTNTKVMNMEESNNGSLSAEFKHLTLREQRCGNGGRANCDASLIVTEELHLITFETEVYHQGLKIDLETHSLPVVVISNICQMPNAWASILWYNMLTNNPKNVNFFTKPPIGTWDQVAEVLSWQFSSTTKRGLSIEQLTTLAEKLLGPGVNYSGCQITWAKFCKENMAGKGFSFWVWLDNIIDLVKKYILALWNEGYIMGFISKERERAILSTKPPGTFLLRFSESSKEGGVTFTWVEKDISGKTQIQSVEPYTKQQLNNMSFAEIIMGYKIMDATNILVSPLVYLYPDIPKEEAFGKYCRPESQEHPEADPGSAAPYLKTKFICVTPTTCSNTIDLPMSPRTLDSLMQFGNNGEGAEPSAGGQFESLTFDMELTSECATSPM

SMILES: CC(C)=CC(=O)C[C@H](C)c1ccc(C)cc1 [(+)-(S)-ar-turmerone]
- IC50: 14.2 µM
